Laboratory results: article PMC4269301 (International journal of peptide research and therapeutics, 2014)

How the values were obtained:
adenylyl cyclase (AC) = assay: Adenylyl cyclase activity in membranes from WT-β2AR cells; type: biochemical; conditions: 100 μM peptide, 10 min, 30 °C
[1] = system: GRK site pS-(355,356) of the β2AR in WT-β2AR cells; assay: Intact-cell GRK site phosphorylation of the β2AR; type: cell-based; conditions: 100 μM, 20 min pretreatment, 20 nM ISO
[2] = system: PKA site pS-262 of the β2AR in WT-β2AR cells; assay: Intact-cell PKA site phosphorylation of the β2AR; type: cell-based; conditions: 100 μM, 20 min pretreatment, 20 nM ISO
Outline: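 HEK293 cells stably expressing FLAG-β2AR (2–4 pmol/mg) on poly-L-lysine; 20 min with 100 μM TAT-tagged peptide, TAT or DMSO, then 20 nM ISO in 0.1 mM ascorbate/1 mM thiourea pH 7, or carrier, 5 min at 37 °C. Lysates on 12 % SDS-PAGE, immunoblot anti-pS262, reprobed anti-C-tail for normalisation. ≥4 experiments in duplicate, % of control.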

CC(=O)NCC(=O)N[C@@H](CCCNC(=N)N)C(=O)N[C@@H](CCCCN)C(=O)N[C@@H](CCCCN)C(=O)N[C@@H](CCCNC(=N)N)C(=O)N[C@@H](CCCNC(=N)N)C(=O)N[C@@H](CCC(N)=O)C(=O)N[C@@H](CCCNC(=N)N)C(=O)N[C@@H](CCCNC(=N)N)C(=O)N[C@@H](CCCNC(=N)N)C(=O)N1CCC[C@H]1C(=O)N1CCC[C@H]1C(=O)N[C@@H](CCC(N)=O)C(N)=O [TAT]
Effect on ISO-stimulated AC activity (adenylyl cyclase (AC); 1 μM ISO): without effect
Effect on FSK-stimulated AC activity (adenylyl cyclase (AC); 20 μM FSK): without effect
Effect on GRK phosphorylation of β2AR in intact cells [1]: did not inhibit
Effect on PKA site (S262) phosphorylation of the β2AR in intact cells [2]: did not inhibit
